The target in assay [1] is T1, Mu-type opioid receptor (Homo sapiens, UniProt P35372). As to the kind of experiment: Inhibition of [3H]DAMGO binding to mu opioid receptor expressed in CHO cells at 7 nM after 90 mins by WRIB assay. In kind it is cell-based. The gist of the method: (§1)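 Wash-resistant inhibition of binding in MOR-expressing CHO cell membranes. Membranes were incubated with peptide, either near its IC50 or at higher concentrations, then washed extensively to remove noncovalently bound ligand. Remaining [3H]DAMGO binding was then measured and expressed as % inhibition against untreated control. Acetylated reversible analogues were run alongside to verify that the wash was complete.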
T1 sequence (P35372 whole entry): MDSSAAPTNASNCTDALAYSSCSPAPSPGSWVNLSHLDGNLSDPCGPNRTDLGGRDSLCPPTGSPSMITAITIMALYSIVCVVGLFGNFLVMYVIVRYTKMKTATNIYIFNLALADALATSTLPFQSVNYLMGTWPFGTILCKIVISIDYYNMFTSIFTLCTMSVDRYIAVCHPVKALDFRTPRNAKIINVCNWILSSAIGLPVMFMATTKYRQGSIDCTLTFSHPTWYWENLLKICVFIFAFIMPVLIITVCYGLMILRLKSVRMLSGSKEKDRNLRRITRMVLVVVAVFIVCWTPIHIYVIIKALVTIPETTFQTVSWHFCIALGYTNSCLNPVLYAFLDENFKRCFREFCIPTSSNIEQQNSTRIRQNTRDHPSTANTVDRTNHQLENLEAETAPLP

Assay [2] concerns the target T1, Mu-type opioid receptor. As to the kind of experiment: Displacement of [3H]DAMGO from mu opioid receptor expressed in CHO cells after 90 mins by scintillation counting relative to dermorphin. In kind it is cell-based. In general terms: Loss of bound radioactivity is the signal in a displacement assay; it reports binding, not function.
Assay [3] deals with T1, Mu-type opioid receptor. Put plainly: Displacement of [3H]DAMGO from mu opioid receptor expressed in CHO cells after 90 mins by scintillation counting. The class given is cell-based. The gist of the method:
(§2)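 Competitive radioligand binding on CHO cells stably expressing MOR or DOR. Radioligand was [3H]DAMGO for MOR and [3H]DPDPE for DOR. IC50 values were measured under standard conditions.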

Assay [4] has as its target Delta-type opioid receptor (Homo sapiens, UniProt P41143). Put plainly: Displacement of [3H]DPDPE from delta opioid receptor expressed in CHO cells after 90 mins by scintillation counting. The class given is cell-based. The gist of the method: as §2
Assay [5] in a line: Ratio of dermorphin selectivity for mu opioid receptor over delta opioid receptor to compound selectivity for mu opioid receptor over delta opioid receptor.
Assay [6] deals with Mu-type opioid receptor (Cavia porcellus) (UniProt P97266). As to the kind of experiment: Ratio of compound IC50 to beta-FNA IC50 for mu opioid receptor in guinea pig brain membrane. In kind it is cell membranes.
Sequence of Mu-type opioid receptor (Cavia porcellus) (P97266 whole entry): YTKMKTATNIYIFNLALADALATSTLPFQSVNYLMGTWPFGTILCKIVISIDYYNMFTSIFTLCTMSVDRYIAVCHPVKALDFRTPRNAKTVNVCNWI
Assay [7] in a line: Selectivity ratio of IC50 for delta opioid receptor to IC50 for mu opioid receptor. The gist of the method:
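MOR selectivity was calculated as the ratio of DOR IC50 to MOR IC50. Both IC50s came from CHO-cell binding, with [3H]DPDPE as the DOR radioligand and [3H]DAMGO as the MOR radioligand. Ratios depend on the radioligand concentration used.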

Assay [8] has as its target Mu-type opioid receptor (Cavia porcellus, UniProt P97266). Put plainly: Displacement of beta-[3H]FNA from mu opioid receptor in guinea pig brain membrane. The class given is cell membranes.
Assay [9] addresses T1, Mu-type opioid receptor. Put plainly: Inhibition of [3H]DAMGO binding to mu opioid receptor expressed in CHO cells after 90 mins by WRIB assay. The class given is cell-based. The gist of the method: as §1
The target of assay [10] is T1, Mu-type opioid receptor. As to the kind of experiment: Inhibition of [3H]DAMGO binding to mu opioid receptor expressed in CHO cells at 0.4 nM after 90 mins by WRIB assay. The class given is cell-based. The gist of the method:
as §1

Assay [11] deals with T1, Mu-type opioid receptor. As to the kind of experiment: Ratio of dermorphin IC50 to compound IC50 for mu opioid receptor expressed in CHO cells. In kind it is cell-based.
Assay [12] addresses Mu-type opioid receptor (Rattus norvegicus) (UniProt P33535). Put plainly: Inhibition of [3H]naloxone binding to mu opioid receptor in rat brain membrane. The class given is cell membranes.
Assay [13] has the same target. Put plainly: (§3) Inhibition of [3H]DAMGO binding to mu opioid receptor in rat brain membrane. In kind it is cell membranes.
Assay [14] has as its target Mu-type opioid receptor (Rattus norvegicus, UniProt P33535). The description is as §3. The class given is cell membranes.
Assay [15] has as its target T1, Mu-type opioid receptor. Conditions: CHO; 0.11 nM.
Assay [16] addresses T1, Mu-type opioid receptor. Conditions: CHO; 0.43 nM.

The source made the active and inactive calls. No cut-off for these calls is given here. Numbered stars: 1 amine (or outer) side, 2 acyl side, 3 side chain; on linkers, the order of the positions; unused ones are H or OH. Square brackets hold non-standard residues; d marks the D form. Peptide text beside a SMILES is read from it. X6 = O=C(CBr)N(CCCC[C@@H](N[*:1])C(=O)[*:2])C(=O)CBr; X1 = O=C(CBr)N(CCC[C@@H](N[*:1])C(=O)[*:2])C(=O)CBr; X7 = CC(=O)N(CCCC[C@@H](N[*:1])C(=O)[*:2])C(C)=O; X8 = CC(=O)N(CCC[C@@H](N[*:1])C(=O)[*:2])C(C)=O; X5 = O=C([C@@H](CCCCN(N=C=S)N=C=S)N[*:1])[*:2]; X4 = O=C([C@@H](CCCN(N=C=S)N=C=S)N[*:1])[*:2]

Sequence of Delta-type opioid receptor (P41143 whole entry): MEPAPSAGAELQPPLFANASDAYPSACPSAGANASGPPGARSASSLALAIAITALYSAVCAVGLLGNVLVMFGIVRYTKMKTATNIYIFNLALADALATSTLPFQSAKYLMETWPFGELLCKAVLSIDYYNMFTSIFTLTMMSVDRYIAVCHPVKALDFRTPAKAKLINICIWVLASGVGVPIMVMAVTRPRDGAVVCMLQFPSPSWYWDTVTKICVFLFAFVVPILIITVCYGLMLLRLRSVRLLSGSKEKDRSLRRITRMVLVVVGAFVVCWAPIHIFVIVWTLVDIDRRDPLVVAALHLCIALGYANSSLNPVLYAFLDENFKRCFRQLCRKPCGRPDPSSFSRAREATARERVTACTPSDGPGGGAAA
Sequence of Mu-type opioid receptor (Rattus norvegicus) (P33535 whole entry): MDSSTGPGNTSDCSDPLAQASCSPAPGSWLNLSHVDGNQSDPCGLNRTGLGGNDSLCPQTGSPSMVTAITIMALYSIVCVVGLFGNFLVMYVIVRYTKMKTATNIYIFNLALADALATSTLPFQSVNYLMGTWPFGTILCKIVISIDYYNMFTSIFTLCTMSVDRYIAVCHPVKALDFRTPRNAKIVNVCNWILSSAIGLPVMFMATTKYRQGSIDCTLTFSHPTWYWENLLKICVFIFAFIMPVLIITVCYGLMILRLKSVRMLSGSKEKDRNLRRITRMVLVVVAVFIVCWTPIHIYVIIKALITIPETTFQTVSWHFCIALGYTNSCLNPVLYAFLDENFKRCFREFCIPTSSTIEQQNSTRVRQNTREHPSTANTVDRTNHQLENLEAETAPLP
Sequence of Mu-type opioid receptor (Rattus norvegicus, UniProt P33535) (P33535 whole entry): as above
Sequence of Mu-type opioid receptor (Cavia porcellus, UniProt P97266) (P97266 whole entry): as the sequence (P97266 whole entry) above

By inhibition is commonly meant how much of the control response was suppressed. As usually defined, the IC50 is the midpoint of a concentration-inhibition curve. `N[C@@H](Cc1ccc(O)cc1)C(=O)N[C@H](CCCCN(C(=O)CBr)C(=O)CBr)C(=O)N[C@@H](Cc1ccccc1)C(=O)NCC(=O)N[C@@H](Cc1ccc(O)cc1)C(=O)N1CCC[C@H]1C(=O)N[C@@H](CO)C(=O)O` (H-Y[X6]FGYPS-OH) showed an inhibition in assay [1] of 32%. This compound also returned an Activity in [2] of 0.14. In addition, the half-maximal inhibitory concentration (IC50) turned out to be 5.23 nM in assay [3] and 382 nM in assay [4]. Moreover, the Ratio in [5] turned out to be 4. The Ratio IC50 in [6] came to 3; in [7], 73.

`COC(=O)/C=C/C(=O)N[C@@H]1CC[C@@]2(O)[C@H]3Cc4ccc(O)c5c4[C@@]2(CCN3CC2CC2)[C@H]1O5` displayed an IC50 in [8] of 2.2 nM.

As for `N[C@@H](Cc1ccc(O)cc1)C(=O)N[C@H](CCCCN(N=C=S)N=C=S)C(=O)N[C@@H](Cc1ccccc1)C(=O)NCC(=O)N[C@@H](Cc1ccc(O)cc1)C(=O)N1CCC[C@H]1C(=O)N[C@@H](CO)C(=O)O` (H-Y[X5]FGYPS-OH), in assay [2], the Activity worked out at 1.89. Moreover, the values for the IC50 in assay [3] and in [4] were 0.38 nM and 97.1 nM, respectively. Also, the inhibition result is “Dose-dependent effect” in assay [9] and 31% in [10]. Besides, the figures for the Ratio IC50 in [7] and in assay [11] were 255 and 2, respectively.

Take `C[C@@H](NC(=O)[C@@H](N)Cc1ccc(O)cc1)C(=O)NCC(=O)N(C)c1ccccc1`: the inhibition result in [12] is “Dose-dependent effect”.

`CC(C)C[C@@H](CSSc1ncccc1[N+](=O)[O-])NC(=O)[C@H](Cc1ccccc1)NC(=O)CNC(=O)C(C)NC(=O)[C@@H](N)Cc1ccc(O)cc1` (stereo in doubt): in assay [13], the inhibition entry is “Dose-dependent effect”. The IC50 in [14] came to 19 nM.

In assay [2], `CC(=O)N(CCCC[C@@H](NC(=O)[C@@H](N)Cc1ccc(O)cc1)C(=O)N[C@@H](Cc1ccccc1)C(=O)NCC(=O)N[C@@H](Cc1ccc(O)cc1)C(=O)N1CCC[C@H]1C(=O)N[C@@H](CO)C(=O)O)C(C)=O` (H-Y[X7]FGYPS-OH) gave an Activity of 0.02. Besides, the IC50 in assay [3] was determined as 29.8 nM; in assay [4], 436 nM. The Ratio IC50 in assay [7] came out at 15.

As for `CC(=O)N(CCC[C@@H](NC(=O)[C@@H](N)Cc1ccc(O)cc1)C(=O)N[C@@H](Cc1ccccc1)C(=O)NCC(=O)N[C@@H](Cc1ccc(O)cc1)C(=O)N1CCC[C@H]1C(=O)N[C@@H](CO)C(=O)O)C(C)=O` (H-Y[X8]FGYPS-OH), the Activity in assay [2] turned out to be 0.17. The IC50 in assay [3] came out at 4.25 nM; in [4], 272 nM. In assay [7], the Ratio IC50 was 64.

On to `N[C@@H](Cc1ccc(O)cc1)C(=O)N[C@H](CCCN(C(=O)CBr)C(=O)CBr)C(=O)N[C@@H](Cc1ccccc1)C(=O)NCC(=O)N[C@@H](Cc1ccc(O)cc1)C(=O)N1CCC[C@H]1C(=O)N[C@@H](CO)C(=O)O` (H-Y[X1]FGYPS-OH), for which the Activity in [2] was 6.54. For the same compound, the IC50 came to 0.11 nM in assay [3] and 342 nM in [4]. In addition, the inhibition entry in [9] was “Dose-dependent effect”. The Ratio IC50 in assay [6] stood at 3; in assay [7] it was 3110; in [11], 7. The inhibition result in assay [15] was “inactive”.

In turn, `N[C@@H](Cc1ccc(O)cc1)C(=O)N[C@H](CCCN(N=C=S)N=C=S)C(=O)N[C@@H](Cc1ccccc1)C(=O)NCC(=O)N[C@@H](Cc1ccc(O)cc1)C(=O)N1CCC[C@H]1C(=O)N[C@@H](CO)C(=O)O` (H-Y[X4]FGYPS-OH) showed an Activity in assay [2] of 0.89. For the same compound, the IC50 in assay [3] was 0.81 nM; in assay [4], 23.8 nM. Besides, the Ratio in assay [5] was found to be 9. Besides, the Ratio IC50 stood at 3 in [6] and 29 in assay [7]. Further, the inhibition in assay [16] was 40%.

Values taken from ChEMBL document CHEMBL1154775, “Discovery of dermorphin-based affinity labels with subnanomolar affinity for mu opioid receptors” (J Med Chem, 2009).
